# hERG protect: compounds protecting human hERG from proarrhythmic drug block. Q12809. CHO-hERG, FluxOR thallium flux, dofetilide IC70 present. activation (rescue from dofetilide block), less the hit threshold, % at 10 µM. 0.51% of 310,000 active;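 active means activation above the mean of controls blocked by dofetilide plus 5 SD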;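 further: thallium influx through hERG after potassium depolarization seen as dye fluorescence rise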
# KCNK3 block: human KCNK3 channel inhibition, primary screen | B-score at 10 µM | O14649 | CHO-KCNK3 thallium flux, FluxOR fluorescence; stronger effect = lower value | 0.84% of 340,000 active;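 active means B-score under library mean minus 4 SD, starting fluorescence ratio at most library mean plus 5 SD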;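 further: more negative B-score means stronger inhibition of thallium flux through KCNK3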
# KCNK9 block: human KCNK9 channel inhibition. Q9NPC2. HEK293 KCNK9, FluxOR thallium flux fluorescence; stronger effect = lower value. B-score at 10 µM. 1.2% of 310,000 active. AID 488922;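 active means ratio B-score over 3 SD below the library mean, with starting fluorescence within 5 SD of its mean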;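 further: negative B-score means less thallium flux so channel inhibition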
# Target sequence (Q9NPC2 whole entry, looked up): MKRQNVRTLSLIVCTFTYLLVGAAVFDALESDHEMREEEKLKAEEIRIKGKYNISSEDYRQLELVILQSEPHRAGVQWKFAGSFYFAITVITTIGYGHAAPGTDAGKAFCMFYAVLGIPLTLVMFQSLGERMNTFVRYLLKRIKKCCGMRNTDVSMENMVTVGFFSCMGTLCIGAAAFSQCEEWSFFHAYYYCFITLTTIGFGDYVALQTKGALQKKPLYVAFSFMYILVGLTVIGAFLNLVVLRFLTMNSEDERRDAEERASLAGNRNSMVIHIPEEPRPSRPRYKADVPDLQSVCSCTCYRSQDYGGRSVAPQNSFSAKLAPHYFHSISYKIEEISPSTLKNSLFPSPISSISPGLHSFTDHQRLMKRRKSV
# KCNQ1 inh: human KCNQ1 channel inhibition; 1.3% of 310,000 active; P51787; CHO-K1 KCNQ1, FluxOR thallium flux fluorescence; stronger effect = higher value; AID 2642; B-score at 10 µM;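 active means compounds whose thallium flux B-score, printed positive for inhibition, exceeds three library SD while starting fluorescence stays within three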;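 further: channel opened by potassium depolarization with thallium stimulus after 20 min compound exposure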
# Kir21 block: blocks the mouse Kir2.1 inward-rectifier potassium channel; AID 1672; HEK293-Kir2.1, FluxOR thallium flux fluorescence; stronger effect = lower value; 0.85% of 310,000 active; B-score at 10 µM; P35561;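 active means fluorescence ratio B-score at or below minus 3 SD of library scores, with starting-brightness B-score within 2 SD, cut at about -4.2 in these data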;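 further: channel flux triggered by added potassium and thallium sulfate stimulus; B-score of peak minus minimum fluorescence over baseline after thallium stimulus; more negative B-score means stronger Kir2.1 block with less thallium influx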
# KCNQ1 pot: human KCNQ1 channel potentiation or activation | P51787 | CHO-K1 KCNQ1, thallium flux FluxOR fluorescence; stronger effect = higher value | B-score at 10 µM | 0.35% of 310,000 active | AID 2648;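 active means fluorescence ratio B-score, a plate-corrected score, at least three library SD, with initial intensity B-score within 5 SD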
#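 assay system = CHO-K1 cells stably expressing KCNQ1 | medium = assay buffer, equal DMSO in all wells | timing = 37 °C overnight plating, 90-min dark dye load, 20-min compound pretreatment | measured by = kinetic FluxOR thallium fluorescence, 10-s 1-Hz baseline, 110-s post-stimulus read | measure = fluorescence change relative to baseline, converted to B score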
# KCNK9 inh conf: human KCNK9 inhibitor confirmation. AID 492992. inhibition, % at 10 µM. shares compounds with KCNK9 block. HEK293 KCNK9 cells, FluxOR thallium flux fluorescence. 43% of 4,900 active;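 active means thallium signal inhibited by more than 5 SD of the compound-free buffer control wells, on both duplicate plates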;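 further: 0% = assay buffer control wells without compound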
# Kir21 sel: mouse Kir2.1 off-target activity of KCNK9 modulators | 4% of 4,900 active | inhibition, % at 10 µM | shares compounds with KCNK9 block | Kir2.1 cells, FluxOR thallium flux fluorescence;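 active means thallium signal drop more than 5 SD beyond the mean of the no-compound control wells, seen in both duplicate plates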;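 further: signal is fluorescence rise after thallium addition divided by baseline fluorescence; plate controls were assay buffer only for no effect and full block by chlorpromazine control for full effect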
# HEK293 Tl ctr: non-induced cell nonspecific activity of KCNK9 modulators; shares compounds with KCNK9 block; non-induced KCNK9-HEK293, FluxOR thallium flux; inhibition, % at 10 µM; 40% of 4,900 active; AID 492997;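 active means thallium signal drop beyond 5 SD of the untreated control mean, on both duplicate plates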;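 further: plate controls were buffer only IC0 wells for no effect and SID17386958 at its maximal inhibitory level for full effect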
# Numbers without * were called inactive; i = inactive; x = no result given. An excerpt weighted towards active compounds, which were near 3.7% of everything screened.
SMILES,hERG protect,KCNK3 block,KCNK9 block,KCNQ1 inh,Kir21 block,KCNQ1 pot,KCNK9 inh conf,Kir21 sel,HEK293 Tl ctr
CC(C)(O)/C=C/C(=O)C(C)(O)C1C(O)CC2(C)C3CC=C4C(C=C(O)C(=O)C4(C)C)C3(C)C(=O)CC12C (stereo unspecified),x,i,x,x,x,x,x,x,x
O=C(c1ccc2c(c1)N(Cc1ccc(F)cc1)CCS2)N1CCC2(CC1)OCCO2,-9.9,i,i,i,-0.43,i,i,i,i
CC(=O)c1c(C)n(CCCOC(C)C)c2ccc(O)cc12,-8.4,i,i,i,0.42,i,x,x,x
COC(=O)C1=C(c2cc3ccccc3o2)C[C@@H]2CC[C@H]1N2C(=O)NCc1cccc2ccccc12,-14.5,i,i,i,-0.09,i,x,x,x
O=C(c1ccc(Cl)cc1)C1CCCN(Cc2cccc3cnccc23)C1 (stereo unspecified),-25.7,i,i,i,-1.36,i,i,i,i
CC(NCC#Cc1ccccc1)C(O)c1ccccc1 (stereo unspecified),-13.8,i,i,i,-0.85,i,x,x,x
Cc1cccc(OP(=O)(Nc2cccnc2)Oc2cccc(C)c2)c1,-12.3,i,i,i,1.22,i,x,x,x
CCCC(=O)NC1=C(N2CC2)C(=O)C(NC(=O)CCC)=C(N2CC2)C1=O,x,i,x,x,x,x,x,x,x
COC(=O)C1=C(c2ccc(C(C)=O)cc2)C[C@@H]2CC[C@H]1N2C(=O)N1CCC(O)CC1,x,i,x,x,x,x,x,x,x
COC(=O)C1=C(c2cc3ccccc3o2)C[C@@H]2CC[C@H]1N2C(=O)NCc1ccccc1,-2.7,i,i,i,0.45,i,x,x,x
O=C(COc1ccccc1)c1cn(Cc2ccccc2)c2ccccc12,-8.7,i,-10.1*,i,-3.29,i,52.0%*,i,53.0%*
CC(Cc1ccccc1)NC(=O)Cc1ccc([N+](=O)[O-])cc1 (stereo unspecified),-11.7,i,i,i,-2.29,i,x,x,x
O=c1[nH]oc2c1CCNC2,x,i,x,x,x,x,x,x,x
Cc1cccc(C(=O)Nc2ccc(Cl)cc2C(=O)c2ccccc2)c1,-10.0,i,-8.44*,i,0.15,i,32.5%*,i,31.0%*
COc1ccc2c(c1)[C@@]13CCC=C[C@H]1[C@@H](C2)NCC3,x,i,x,x,x,x,x,x,x
Cc1cccc(CN2CCN(c3ccc(Cl)cc3)CC2)c1,-21.0,i,i,i,-1.86,i,i,i,i
CCCCn1c(=O)c(C=Nc2ccc(Cl)cc2)c(O)n(Cc2ccco2)c1=O,-2.2,i,i,i,1.46,i,i,i,i
CCOC(=O)C1(CCOc2ccccc2)CCN(Cc2ccccc2OC)CC1,-11.1,i,i,i,-2.76,i,i,i,i
O=C1NC(=O)C(CCc2ccncc2)(Cc2ccc3c(c2)OCO3)C(=O)N1CCc1ccccc1 (stereo unspecified),-20.3,i,i,i,-0.32,i,x,x,x
CCCCCCn1c(=O)c(C(=O)Nc2c(C)n(C)n(-c3ccccc3)c2=O)c(O)c2ccccc21,-18.2,i,i,i,-0.01,i,i,i,i
CCN(CC)P(=O)(/C=C(\Cl)c1ccccc1)/C=C(\Cl)c1ccccc1,-3.2,i,i,i,0.8,i,x,x,x
CC(C)n1c(=O)c(C=Nc2cccc([N+](=O)[O-])c2)c(O)n(CCc2ccccc2)c1=O,-6.6,i,i,i,-2.06,i,i,i,i
CSc1ncc(CN2CCCC(C(=O)c3cccc(Cl)c3)C2)cn1 (stereo unspecified),-1.8,i,i,i,0.14,i,i,i,i
Cc1ccc2c(CN3CC=C(c4ccccc4)CC3)cc(=O)oc2c1C,-13.2,i,i,i,2.33,i,i,i,i
COc1cc(OC)c2c(c1)O[C@@H](c1ccc(OC)c(OC)c1)[C@H](O)C2,-2.6,i,i,i,-0.82,i,x,x,x
SMILES,hERG protect,KCNK3 block,KCNK9 block,KCNQ1 inh,Kir21 block,KCNQ1 pot,KCNK9 inh conf,Kir21 sel,HEK293 Tl ctr
CSc1ccc(C(=O)C2CCCN(Cc3cc4ccccc4[nH]3)C2)cc1 (stereo unspecified),-26.3,i,i,i,-2,i,i,49.5%*,i
O=C(c1ccc(Cl)cc1)C1CCCN(Cc2ccc3c(c2)OCCO3)C1 (stereo unspecified),-8.2,i,i,i,-1.45,i,i,i,i
COc1ccc(CN2CCCC(C(=O)c3ccccc3SC)C2)cc1O (stereo unspecified),-19.6,i,i,i,0,i,x,x,x
CN1CCC2(CC1)c1ccccc1-c1ccccc12,x,i,x,x,x,x,x,x,x
O=C(Nc1nccs1)c1c(O)c2c(n(Cc3ccco3)c1=O)CCCC2,-6.8,i,-8.19*,6*,0.23,i,43.5%*,i,35.5%*
COc1cccc(NP(=O)(Oc2ccccc2Cl)Oc2ccccc2Cl)c1,-2.5,i,-10.1*,i,0,i,38.5%*,i,38.0%*
COC(=O)C1=C(c2cccc(OCc3ccccc3)c2)C[C@@H]2CC[C@H]1N2C(=O)NCc1ccccc1OC,x,i,x,x,x,x,x,x,x
CCOc1ccc(C=C2C(=O)NC(=S)NC2=O)cc1OCC,x,i,x,x,x,x,x,x,x
CC[n+]1c(SC)ccc2cc(OC)ccc21,-1.3,i,i,i,-0.58,i,x,x,x
COc1ccc(CN2CCCC(C(=O)c3cccc(Cl)c3)C2)cc1 (stereo unspecified),-9.3,i,i,i,-8.84*,i,i,31.5%*,i
CCOC(=O)C1(CCc2ccccc2)CCN(Cc2cccc3cnccc23)CC1,-14.9,i,i,i,-0.09,i,i,i,i
Brc1ccc(-[n+]2c(-c3ccccc3)cc(-c3ccccc3)cc2-c2ccccc2)cc1,-32.7,i,-8.27*,7*,-8.37*,i,64.0%*,58.5%*,i
O=C(c1cc(F)ccc1F)C1CCCN(Cc2ccc3nonc3c2)C1 (stereo unspecified),-4.8,i,i,i,0.24,i,i,i,i
O=C(O)C(Cc1cnc[nH]1)NS(=O)(=O)c1ccc(Cl)cc1 (stereo unspecified),-7.5,i,i,i,0.63,i,x,x,x

# Source: PubChem (Johns Hopkins Ion Channel Center)
